# ChEMBL document CHEMBL1143127 (Bioorg Med Chem, 2008)
# The source made the active and inactive calls. No cut-off for these calls is given here.
# T1: 17-beta-hydroxysteroid dehydrogenase type 2 (Homo sapiens) (UniProt P37059)
# T1 sequence (whole entry): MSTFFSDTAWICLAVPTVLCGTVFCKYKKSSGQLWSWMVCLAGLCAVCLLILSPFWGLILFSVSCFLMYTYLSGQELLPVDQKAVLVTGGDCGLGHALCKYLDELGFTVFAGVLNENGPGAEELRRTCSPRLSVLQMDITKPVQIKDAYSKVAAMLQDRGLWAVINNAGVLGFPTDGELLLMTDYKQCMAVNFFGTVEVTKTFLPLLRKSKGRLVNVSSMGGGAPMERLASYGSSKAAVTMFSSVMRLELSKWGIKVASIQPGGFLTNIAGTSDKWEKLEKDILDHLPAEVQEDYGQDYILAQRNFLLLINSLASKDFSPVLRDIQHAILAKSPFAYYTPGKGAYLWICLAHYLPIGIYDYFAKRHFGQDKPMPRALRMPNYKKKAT
# T2: 17-beta-hydroxysteroid dehydrogenase type 1 (Homo sapiens, UniProt P14061)
# T2 sequence (P14061 whole entry): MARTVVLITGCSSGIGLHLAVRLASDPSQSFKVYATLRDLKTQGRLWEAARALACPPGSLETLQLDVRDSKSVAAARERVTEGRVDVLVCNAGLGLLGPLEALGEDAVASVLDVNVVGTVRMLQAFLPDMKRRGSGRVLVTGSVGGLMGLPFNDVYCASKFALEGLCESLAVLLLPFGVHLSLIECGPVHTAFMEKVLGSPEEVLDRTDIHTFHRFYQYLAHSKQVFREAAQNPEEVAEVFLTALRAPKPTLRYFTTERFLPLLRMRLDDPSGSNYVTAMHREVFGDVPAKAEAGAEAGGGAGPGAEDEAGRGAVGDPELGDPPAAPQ
# Assays:
# T47D [1] = assay: Antiproliferative activity against estrogen receptor positive human T47D cells at 1 uM after 8 days relative to control; assay type: functional
# Outline: (§1)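 Estrogen-starved cells, resuspended in phenol red-free medium (RPMI for T-47D, DME-F12 for MCF-7) with insulin (50 ng/mL) and 5% dextran-coated charcoal-treated FBS, seeded 3000 cells/well. After 48 h medium replaced with compound dilutions (0.01, 0.1, 1 μM), renewed every 2 days for 8 days. Growth read by CellTiter 96 Aqueous assay; control = 100%; triplicate, mean ± SEM.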
# MCF7 [2] = assay: Antiproliferative activity against estrogen receptor positive human MCF7 cells at 0.1 uM after 8 days relative to control; assay type: functional; outline: as §1
# T47D [3] = assay: Antiproliferative activity against estrogen receptor positive human T47D cells at 0.1 uM after 8 days relative to control; assay type: functional, cell-based; outline: as §1
# T47D [4] = assay: Antiproliferative activity against estrogen receptor positive human T47D cells at 0.01 uM after 8 days relative to control; assay type: functional, cell-based; outline: as §1
# MCF7 [5] = assay: Reversal of estrogen-induced proliferation in estrogen-sensitive human MCF7 cells at 0.5 uM after 8 days relative to control; assay type: functional, cell-based
# Outline: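 Antiestrogenic test: MCF-7 cells plated in phenol red-free DME-F12 with charcoal-stripped FBS; two days later incubated 8 days with E₂ (0.1 nM) plus compound (0.5 μM), pure antiestrogen EM-139 (0.5 μM) as reference, medium changed every second day. CellTiter 96 Aqueous read-out; triplicate, mean ± SEM.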
# [6] = target: T1, 17-beta-hydroxysteroid dehydrogenase type 2 (Homo sapiens); assay: Inhibition of 17beta-HSD2 over-expressed in HEK293 cells assessed as inhibition of transformation of [14C]-estrogen into [14C]-estrone at 10 uM; assay type: cell-based
# T47D [7] = assay: Reduction of estrone-induced human T47D cell growth at 0.5 uM after 8 days relative to control; assay type: functional; parameters: scale not given: the % may be the effect or the level left
# Outline: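 T-47D cells in estrogen-free phenol red-free RPMI with insulin and 5% charcoal-stripped FBS, grown 8 days with E₁ (0.01, 0.1, 1 or 5 nM) plus inhibitor (0.05–1 μM), medium changed every 2 days. Proliferation by CellTiter 96 Aqueous assay; growth without E₁ and inhibitor = 100%. Triplicate, mean ± SEM; Duncan–Kramer test.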
# [8] = target: T2, 17-beta-hydroxysteroid dehydrogenase type 1; assay: Inhibition of 17beta-HSD1 in human T47D cells assessed as inhibition of transformation of [14C]-estrone into [14C]estrogen; assay type: cell-based
# [9] = substrate: C[C@]12CC[C@@H]3c4ccc(O)cc4CC[C@H]3[C@@H]1CC[C@@H]2O
# [10] = substrate: C[C@]12CC[C@@H]3c4ccc(O)cc4CC[C@H]3[C@@H]1CCC2=O
Molecule,Activity (T47D [1]),Activity (MCF7 [2]),Activity (T47D [3]),Activity (T47D [4]),Activity (MCF7 [5]),IC50 [8],also measured
COc1cc2c(cc1O)CC[C@@H]1[C@@H]2CC[C@]2(C)[C@@H](O)[C@@H](Cc3cccc(C(N)=O)c3)C[C@@H]12,41%,21%,inactive,inactive,–,–,–
CCCCN(C)C(=O)CCCCCCCCCC[C@@H]1Cc2cc(O)ccc2[C@H]2CC[C@]3(C)[C@@H](O)[C@H](Cl)C[C@H]3[C@H]12,–,–,–,–,Active,–,–
C[C@]12CC[C@@H]3c4ccc(O)cc4CC[C@H]3[C@@H]1C[C@H](Cc1cccc(C(N)=O)c1)[C@@H]2O,–,–,–,–,inactive,44 nM,Activity [6]: inactive; Activity (T47D [7]): 62%
C[C@]12CC[C@@H]3c4ccccc4CC[C@H]3[C@@H]1C[C@H](Cc1cccc(C(N)=O)c1)[C@@H]2O,47%,31%,inactive,inactive,–,–,–
C[C@]12CC[C@@H]3c4ccc(O)cc4CC[C@H]3[C@@H]1C[C@H](Cc1cccc(C(N)=O)c1)C2=O,–,–,–,–,–,171 nM,–
"17-beta-hydroxysteroid dehydrogenase type 1 (Homo sapiens), P14061 (protein) MARTVVLITGCSSGIGLHLAVRLASDPSQSFKVYATLRDLKTQGRLWEAARALACPPGSLETLQLDVRDSKSVAAARERVTEGRVDVLVCNAGLGLLGPLEALGEDAVASVLDVNVVGTVRMLQAFLPDMKRRGSGRVLVTGSVGGLMGLPFNDVYCASKFALEGLCESLAVLLLPFGVHLSLIECGPVHTAFMEKVLGSPEEVLDRTDIHTFHRFYQYLAHSKQVFREAAQNPEEVAEVFLTALRAPKPTLRYFTTERFLPLLRMRLDDPSGSNYVTAMHREVFGDVPAKAEAGAEAGGGAGPGAEDEAGRGAVGDPELGDPPAAPQ",–,–,–,–,–,–,Km [9]: 4.6 µM; Km [10]: 0.03 µM
